Assay results pooled from the literature.
Lines come from different studies, so protocols differ.
Target: Angiopoietin-1 receptor (TEK, Homo sapiens, UniProt Q02763)

`Nc1ncc(-c2nc(N3CCOCC3)nc(N3CCOCC3)n2)c(C(F)F)n1` has a remaining binding of 99% (cell-free assay, competition with immobilised ligand; 10 µM).
`Cc1nn(C)cc1-c1nc2c(N3CCN(Cc4ccc(Cl)cc4)CC3)c(Cl)cnc2[nH]1` gave a remaining binding of 56% (binding, competition with immobilised ligand; 1 µM).
The inhibition of `COc1cc(Nc2ncc(F)c(Nc3ccc4c(n3)NC(=O)C(C)(C)O4)n2)cc(OC)c1OC` is reported as 94% (binding; 10 µM).
`O=c1[nH]c2ccccc2n1C1CCN(Cc2ccc(-c3[nH]c4cc5ncnc5cc4nc3-c3ccccc3)cc2)CC1` gave a remaining signal of 102% (cell-free assay; 0.5 µM).
With `COCc1c(-c2cc3cc(C)cc(OC)c3s2)c2c(N)ncnn2c1CN1CCNC(=O)C1` the inhibition was 89% (cell-free assay, competition with immobilised ligand; 1 µM).
For `COc1ncccc1-c1cnn2ccc(N3CCN(C(=O)OC(C)C)CC3)nc12`, the remaining binding was 98% (binding, competition with immobilised ligand; 1 µM).
`O=C(NCc1ncc(C(F)(F)F)cc1Cl)c1ccc2c(c1)C1(CCS(=O)(=O)CC1)[C@@H](C1CC1)N2S(=O)(=O)c1ccc(F)cc1` has a remaining binding of 96% (cell-free assay, competition with immobilised ligand; 1 µM).
`Cn1cc(-c2cc(F)cc(N3CCn4c(cc5c4CCCC5)C3=O)c2CO)cc(Nc2ccc(N3CCN(C4COC4)CC3)cn2)c1=O` has an inhibition of 7% (enzyme activity, inhibitor; 0.1 µM).
The remaining binding of `Cn1cncc1[C@@](O)(COc1ccc(C#N)cc1-c1ccc(OC(F)(F)F)cc1)c1ccc(C#N)cc1` is reported as 92% (cell-free assay, competition with immobilised ligand; 1 µM).
For `CC(C)(C)c1cc(C=C(C#N)C#N)cc(Br)c1O`, the remaining activity was 97.9% (enzyme activity, inhibitor; 0.5 µM).
